XiGFP reactiv: activators of X-chromosome reactivation in mouse fibroblasts | XiGFP mouse fibroblasts, % GFP-positive cells imaging, 3 d; cells co-treated with 5-aza-dC sensitizer; scaled so ellipticine positive control = 100% | activation, % at 7.58 µM | 0.055% of 360,000 active | AID 743238;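 active = mean normalized replicate activation at least 10% and every replicate at or above 10%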;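 note: 0% = median of on-plate neutral control wells and 100% = ellipticine 6 µM median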
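Material: SV40-immortalized XiGFP fibroblast cells, line 68-5-11 | Buffer or medium: DMEM containing 5-aza-dC | Dosing: One concentration, pinned | Times: 3 d treatment, 15 min room-temperature fixation | Controls: Ellipticine 6 µM positive control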
SIRT5 inh: sirtuin-5 (human) deacylase inhibition; AID 652115; inhibition, % at 15 µM; 1.1% of 330,000 active; Purified SirT5, succinyl-peptide AMC, trypsin-coupled fluorescence; Q9NXA8; in the data active = inhibition above about 15%
FN deposition inh: fibronectin deposition inhibition; AH1F fibroblasts, Alexa488-fibronectin deposition fluorescence, overnight; inhibition, % at 12.6 µM; 0.086% of 350,000 active; AID 743247;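 active = mean inhibition across replicates of 30% or more, regardless of how many single replicates reach that level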;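 note: positive control wells lacked labelled fibronectin entirely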
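Material: AH1F fibroblast monolayer depositing Alexa488-labelled fibronectin into matrix | Input: 10000 AH1F cells/well | Medium: DMEM plus 2% serum, read in PBS | Reagent: Alexa488-fibronectin, 24 nM final in well | Compound dosing: One dose per compound, pinned | Schedule: 1 h adhesion, overnight exposure | Measured by: Fluorescence at 485 nm excitation, 525 nm emission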
FGF22 binding: FGF22 (human) thermal shift binding. activity (Tm shift, normalised), % at 9.99 µM. Q9HCT0. recombinant FGF22 thermal shift, SYPRO orange fluorescence; percent of sucrose octasulfate shift, DMSO zero. 1.5% of 340,000 active. AID 651658;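 active = mean Tm shift, scaled 0 neutral to 100 positive control, at about 1.3% or above, every replicate too, limit read from the data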
Target sequence (Q9HCT0 whole entry, looked up): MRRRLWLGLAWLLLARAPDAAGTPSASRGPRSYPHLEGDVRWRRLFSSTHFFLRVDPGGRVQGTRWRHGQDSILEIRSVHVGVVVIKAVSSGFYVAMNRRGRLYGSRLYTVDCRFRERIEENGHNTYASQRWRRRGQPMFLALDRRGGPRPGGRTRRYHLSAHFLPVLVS
DENV2 CPE rescue: DENV2-induced cell death inhibition | 1.7% of 350,000 active | CPE inhibition, % at 9.99 µM | AID 651640 | DENV2-infected cells, cytopathic effect rescue, plate reader; in the data active = CPE inhibition above about 20%, passing the limit was not always enough; tested in BHK-21 cells;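 note: 0% = median of neutral control wells and 100% = median of positive control wells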
ARNT TACC3 PPI: ARNT/TACC3 interaction disruption | inhibition, % at 9.99 µM | Q9Y6A5 | AlphaScreen His-ARNT PAS-B/GST-TACC3 binding, luminescence; TACC3 fragment carries E629A point mutation | AID 623870 | 0.66% of 390,000 active;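 active = mean inhibition of replicates at least 50% and at least half of replicates each reaching 50%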;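 note: 0% = complete ARNT plus TACC3 wells and 100% = ARNT alone without TACC3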
Active calls of the source: *; ? = inconclusive; . = no result shown. This is a sample that favours compounds with a hit; in the whole collection about 3.8% have one here.

SMILES	XiGFP reactiv	SIRT5 inh	FN deposition inh	FGF22 binding	DENV2 CPE rescue	ARNT TACC3 PPI
O=C(c1ccccn1)N1CC2(C1)[C@H](c1ccccc1)[C@@H](CO)N2C(=O)C1CCC1	0	1	1	.	1	.
COc1ccccc1C(=O)NNC(=O)c1cccc(F)c1	0	.	6	.	.	-9
CCOCCCNCc1ccc(OCc2ccccc2C)c(OC)c1	0	20*	4	0	0	-1
CCCC(=O)Nc1ccc2c(c1)C(=O)N(C)C[C@H](OC)[C@H](C)CN(Cc1cncnc1)[C@@H](C)CO2	0	0	11	.	7	2
O=S(=O)(N[C@@H]1CC[C@@H](CCn2cc(-c3cccc(F)c3)nn2)O[C@@H]1CO)c1ccccc1	0	-4	.	0	-4	2
CS(=O)(=O)N1[C@H](C(=O)NC2CCC2)[C@@H](CO)[C@@H]2Cn3c(ccc(-c4ccccc4)c3=O)[C@@H]21	0	-6	.	0	-2	2
Cc1noc(C)c1NC(=O)N(C)C[C@H]1OCCCC[C@H](C)Oc2ccc(NC(=O)NC3CCCCC3)cc2C(=O)N([C@H](C)CO)C[C@@H]1C	0	-3	-8	1	18	1
CS(=O)(=O)c1ccc2nc(NC(=O)CCNC(=O)c3ccccc3Cl)sc2c1	0	-5	0	0	13	2
CSc1ccccc1-c1nnc(NC(=O)Cc2ccccc2)o1	0	2	12	0	8	1
COc1ccc([C@H]2C[C@@H](O)[C@H](n3cc(COC(=O)c4ccccc4)nn3)CN2C(=O)c2cccs2)cc1	0	.	13	43*	-2	.
O=C(C[C@H]1CC[C@H](NC(=O)c2cnccn2)[C@H](CO)O1)NCc1ccccc1F	0	1	6	0	-5	7
C[C@@H]1CN([C@@H](C)CO)C(=O)c2ccccc2-c2ccccc2CO[C@H]1CN(C)Cc1ccccc1C(F)(F)F	0	28*	3	-1	-9	.
O=C(CN(C(=O)c1csnn1)c1ccc(Cl)cc1)NC1CCCC1	0	-3	-4	0	-2	-2
CS(=O)(=O)Nc1ccc2c(c1)[C@H]1C[C@H](CC(=O)O)O[C@H](CO)[C@H]1O2	0	9	-7	.	-1	.
Cc1noc(C)c1S(=O)(=O)Nc1ccc2c(c1)C(=O)N([C@H](C)CO)C[C@H](C)[C@@H](CN(C)S(=O)(=O)c1c(C)noc1C)O2	0	.	.	.	.	.
CC(=O)N1[C@@H]2c3cccc(=O)n3C[C@H]1[C@H](CO)[C@H]2C(=O)N[C@@H](C)c1ccccc1	1	2	.	.	-18	.
C[C@@H]1CCCCO[C@@H](CN(C)S(=O)(=O)c2ccc(Cl)cc2)[C@@H](C)CN([C@H](C)CO)C(=O)c2cc(NS(C)(=O)=O)ccc2O1	0	1	.	0	22*	-3
Cc1c(NC(=O)C(C)OC(=O)c2nc(Cl)ccc2Cl)c(=O)n(-c2ccccc2)n1C (centres undefined)	0	-3	-3	0	-6	-6
O=C(COC(=O)C1CCN(S(=O)(=O)c2ccc(Cl)c(C(F)(F)F)c2)CC1)NCc1ccco1	0	-2	.	0	?	3
COc1ccc(CC(=O)NNC(=O)c2ccc(Br)s2)cc1OC	0	-4	0	43*	-4	-8
C[C@H](CO)N1C[C@H](C)[C@H](CN(C)C(=O)c2cccc(F)c2)Oc2ncc(-c3ccccc3)cc2C1=O	0	.	34*	.	.	.
CCC(=O)N1C[C@@H]2[C@H](c3ccccc31)[C@H](CO)N2Cc1ccccc1OC	0	0	.	-1	35*	-31
Cc1cc2ccccn2c1C(=O)c1ccccc1Br	0	0	-3	0	42*	-21
CC(NS(=O)(=O)c1ccc2[nH]c(=O)c(=O)[nH]c2c1)C(=O)O (centres undefined)	0	25*	-7	0	2	-4
Fc1ccc(-c2nc3c(-c4ccccc4)cnn3cc2CCN2CCOCC2)cc1	0	1	6	0	-5	-5
C[C@@H]1CN([C@H](C)CO)S(=O)(=O)c2ccc(C3=CCCCC3)cc2O[C@@H]1CN(C)S(=O)(=O)c1ccc(F)cc1	1	-3	.	.	23*	-3
O=C(C[C@H]1CC[C@H]2[C@@H](COC[C@H](O)CN2S(=O)(=O)c2cccc(Cl)c2)O1)N1CCOCC1	0	7	1	0	21*	-2
